Experiments:
[1] = system: U87-malignant glioma (ATCC-HTB-14); experiment: MTT assay, cytotoxicity against U87-malignant glioma cells; assay type: cell-based, human; settings: Homo sapiens, Glioma cell
In short: (§1)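 Cells grown in DMEM (4.5 g/L glucose, 10% FBS, 1% penicillin/streptomycin) at 37 °C, 5% CO₂. Seeded at 1 × 10³ cells/well and left 24 h to adhere. Test compound added at 10, 40, 80, 100 or 150 μM for 48 h (text also states MTT added 24 h post-dosing). MTT in PBS added for 3 h, formazan dissolved in DMSO for 30 min, OD read at 550 nm, % viability calculated from absorbance.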

[2] = MTT assay, cytotoxicity against normal HEK293 cells; assay type: cell-based, human; settings: human, HEK293 cells
In short: as §1

[3] = system: human embryonic kidney HEK293 cell line; experiment: as above; assay type: cell-based; settings: compared with malignant glioma U87 cells, 10-150 μM
In short: as §1

## COc1ccc(C=NNC(=O)COc2ccc(C=NNC(=O)C(C)c3ccc(CC(C)C)cc3)cc2)c(OC)c1 (stereo not drawn) [5f, N′-(4-(2-(2-(2,4-Dimethoxybenzylidene)hydrazinyl)-2-oxoethoxy)benzylidene)-2-(4-isobutylphenyl)propanehydrazide]
[1]; read-out: % cell viability U87
  viability at 10 µM: 54.1%
  viability at 40 µM: 44.2%
  viability at 80 µM: 38.7%
  viability at 100 µM: 29%
  viability at 150 µM: 21.6%
[1]; read-out: IC50 (μM ± SEM U87)
  IC50: 24.2 ± 0.46 µM
[2]
  viability at 48 h, 10 μM: 103%
  viability at 48 h, 40 μM: 79.2%
  viability at 48 h, 80 μM: 71.9%
  viability at 48 h, 100 μM: 69.9%
  viability at 48 h, 150 μM: 63.5%
[3]
  cytotoxicity in noncancerous cells (HEK293): lower cytotoxicity

Source: article PMC10764114 (ACS Omega, 2023)
